Laboratory results taken from ChEMBL document CHEMBL4334552, “Discovery of BMS-986260, a Potent, Selective, and Orally Bioavailable TGFβR1 Inhibitor as an Immuno-oncology Agent” (ACS Med Chem Lett, 2020).

Legend:
[1] = Metabolic stability of compound in human liver microsomes assessed as compound remaining; assay type: ADME, Microsome
[2] = Cardiovascular toxicity in rat assessed as valvulo-pathy at 1 mg/kg, po for 10 days; assay type: organism-based; settings: in vivo, 240 h
Summary of the method: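 Exploratory toxicology studies of 10 days with daily oral dosing in rats and dogs. Cardiovascular findings, including valvulopathy and aortic pathology, were assessed.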

TGF-beta receptor type-1 = target: T1, TGF-beta receptor type-1 (Homo sapiens, UniProt P36897); assay: Inhibition of TGFBR1 in human biochemical assay assessed as apparent inhibition constant; settings: read-out: Ki(app)
T1 sequence (P36897 whole entry): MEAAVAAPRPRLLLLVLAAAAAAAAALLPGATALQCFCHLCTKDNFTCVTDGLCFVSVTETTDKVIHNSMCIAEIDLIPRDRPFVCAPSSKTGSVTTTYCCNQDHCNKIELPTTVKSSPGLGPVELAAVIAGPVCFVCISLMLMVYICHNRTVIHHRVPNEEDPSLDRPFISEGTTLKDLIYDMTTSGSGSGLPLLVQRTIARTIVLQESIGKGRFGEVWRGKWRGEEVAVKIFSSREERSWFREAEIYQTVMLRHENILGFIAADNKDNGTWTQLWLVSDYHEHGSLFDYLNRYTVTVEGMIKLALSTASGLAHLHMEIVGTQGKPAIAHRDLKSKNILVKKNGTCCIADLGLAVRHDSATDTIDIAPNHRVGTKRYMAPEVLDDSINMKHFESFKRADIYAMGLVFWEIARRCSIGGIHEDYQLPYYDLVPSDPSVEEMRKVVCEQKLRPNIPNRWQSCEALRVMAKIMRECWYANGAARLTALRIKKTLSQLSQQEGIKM

Stability [1]: 77%
Ki (TGF-beta receptor type-1): 800 pM
SMILES: N#Cc1cnc2ccc(-c3c(-c4ccc(F)c(Cl)c4)ncn3CCO)nn12
Activity [2]: Toxic
